Reference: ChEMBL document CHEMBL1142436, “Design and synthesis of 4-substituted indolo[3,2-e][1,2,3]triazolo[1,5-a]pyrimidine derivatives with antitumor activity” (2008)

Legend:
Format in all cases: functional
MDA-MB-231 = experiment: Growth inhibition of human MDA-MB-231 cells after 48 hrs; conditions: MDA-MB-231, 48 h
Summary of the method: (§1)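 NCI ~60-line screen. Cells were grown in RPMI 1640 with 5% FBS and 2 mM L-glutamine and plated at 5000–40000 cells/well. After a 24 h preincubation, five drug concentrations from DMSO stocks were added for 48 h at 37 °C. Cells were TCA-fixed, stained with SRB and read at 515 nm. GI50 was taken from time-zero and control absorbances and reported as pGI50.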

SN12C = experiment: Growth inhibition of human SN12C cells after 48 hrs
Summary of the method: (§2)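 NCI 60-line screen: cells in RPMI 1640 with 5% FBS and 2 mM L-glutamine, plated at 5000–40000 cells/well, grown 24 h (37 °C, 5% CO₂), then exposed to five 10-fold or ½-log dilutions (DMSO stock) for 48 h. Fixed with TCA (final 10% for adherent cells, 16% for suspension cells), then SRB stained with absorbance at 515 nm. GI50 from percentage growth relative to time-zero and control wells.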

DU-145 = experiment: Growth inhibition of human DU145 cells after 48 hrs; conditions: DU-145, 48 h; summary of the method: as §1
HCC 2998 = experiment: Growth inhibition of human HCC2998 cells after 48 hrs; conditions: HCC 2998, 48 h; summary of the method: as §1
RXF 393 = experiment: Growth inhibition of human RXF393 cells after 48 hrs; conditions: RXF 393, 48 h; summary of the method: as §1
SK-MEL-2 = experiment: Growth inhibition of human SK-MEL2 cells after 48 hrs; conditions: SK-MEL-2, 48 h; summary of the method: as §1
COLO 205 = experiment: Growth inhibition of human COLO205 cells after 48 hrs; conditions: COLO 205, 48 h; summary of the method: as §1
SK-OV-3 = experiment: Growth inhibition of human SKOV3 cells after 48 hrs; conditions: SK-OV-3, 48 h; summary of the method: as §2
HOP-92 = experiment: Growth inhibition of human HOP92 cells after 48 hrs; conditions: HOP-92, 48 h; summary of the method: as §1
HOP-62 = experiment: Growth inhibition of human HOP62 cells after 48 hrs; conditions: HOP-62, 48 h; summary of the method: as §1
Malme-3M = experiment: Growth inhibition of human MALME3M cells after 48 hrs; summary of the method: as §1
OVCAR-8 = experiment: Growth inhibition of human OVCAR8 cells after 48 hrs; conditions: OVCAR-8, 48 h; summary of the method: as §1
SNB-75 = experiment: Growth inhibition of human SNB75 cells after 48 hrs; conditions: SNB-75, 48 h; summary of the method: as §2
HCT-15 = experiment: Growth inhibition of human HCT15 cells after 48 hrs; conditions: HCT-15, 48 h; summary of the method: as §1
HT-29 = experiment: Growth inhibition of human HT29 cells after 48 hrs; conditions: HT-29, 48 h; summary of the method: as §1
SW-620 = experiment: Growth inhibition of human SW620 cells after 48 hrs; conditions: SW-620, 48 h; summary of the method: as §2
SF-539 = experiment: Growth inhibition of human SF539 cells after 48 hrs; conditions: SF-539, 48 h; summary of the method: as §1
SF-268 = experiment: Growth inhibition of human SF268 cells after 48 hrs; conditions: SF-268, 48 h; summary of the method: as §1
PC-3 = experiment: Growth inhibition of human PC3 cells after 48 hrs; conditions: PC-3, 48 h; summary of the method: as §1
UACC-62 = experiment: Growth inhibition of human UACC62 cells after 48 hrs; conditions: UACC-62, 48 h; summary of the method: as §2
RPMI-8226 = experiment: Growth inhibition of human RPMI8226 cells after 48 hrs; conditions: RPMI-8226, 48 h; summary of the method: as §1
NCI/ADR-RES = experiment: Growth inhibition of human NCI/ADR-RES cells after 48 hrs; summary of the method: as §1

For `CCOC(=O)CNC(=O)CCCn1c(=O)c2c3ccccc3n(C)c2n2nnc(-c3ccccc3)c12`, the GI50 (MDA-MB-231) was 14.8 µM, the LC50 (concentration killing 50% of cells) (MDA-MB-231) was greater than 50.1 µM and the TGI (MDA-MB-231; read-out: pTGI (converted)) was 30.9 µM. The GI50 (SN12C) was greater than 50.1 µM, the LC50 (SN12C) was greater than 50.1 µM and the TGI (SN12C; read-out: pTGI (converted)) was greater than 50.1 µM. For the same compound, the GI50 (DU-145) was 32.4 µM, the LC50 (DU-145) was greater than 50.1 µM and the TGI (DU-145; read-out: pTGI (converted)) was greater than 50.1 µM. The GI50 (HCC 2998) was greater than 50.1 µM, the LC50 (HCC 2998) was greater than 50.1 µM and the TGI (HCC 2998; read-out: pTGI (converted)) was greater than 50.1 µM. The GI50 (RXF 393) was 1320 nM, the LC50 (RXF 393) was 22.4 µM and the TGI (RXF 393; read-out: pTGI (converted)) was 4.37 µM. It also gave a GI50 (SK-MEL-2) of 9.55 µM, an LC50 (SK-MEL-2) greater than 50.1 µM and a TGI (SK-MEL-2; read-out: pTGI (converted)) of 28.8 µM. For the same compound, the GI50 (COLO 205) was greater than 50.1 µM, the LC50 (COLO 205) was greater than 50.1 µM and the TGI (COLO 205; read-out: pTGI (converted)) was greater than 50.1 µM. The GI50 (SK-OV-3) was 6.76 µM, the LC50 (SK-OV-3) was greater than 50.1 µM and the TGI (SK-OV-3; read-out: pTGI (converted)) was 43.7 µM. The GI50 (HOP-92) was greater than 50.1 µM, the LC50 (HOP-92) was 3.63 µM and the TGI (HOP-92; read-out: pTGI (converted)) was 14.8 µM. For the same compound, the GI50 (HOP-62) was 5.89 µM, the LC50 (HOP-62) was greater than 50.1 µM and the TGI (HOP-62; read-out: pTGI (converted)) was 17.8 µM. The GI50 (Malme-3M) was greater than 50.1 µM, the LC50 (Malme-3M) was greater than 50.1 µM and the TGI (Malme-3M; read-out: pTGI (converted)) was greater than 50.1 µM. The GI50 (OVCAR-8) was 25.1 µM, the LC50 (OVCAR-8) was greater than 50.1 µM and the TGI (OVCAR-8; read-out: pTGI (converted)) was greater than 50.1 µM. It also gave a GI50 (SNB-75) of 1120 nM, an LC50 (SNB-75) of 17 µM and a GI50 (HCT-15) greater than 50.1 µM. For the same compound, the LC50 (HCT-15) was greater than 50.1 µM, the TGI (HCT-15; read-out: pTGI) was greater than 50.1 µM and the GI50 (HT-29) was greater than 50.1 µM. The LC50 (concentration killing 50% of cells) (HT-29) was greater than 50.1 µM, the TGI (HT-29; read-out: pTGI (converted)) was greater than 50.1 µM and the GI50 (SW-620) was greater than 50.1 µM. For the same compound, the LC50 (lethal concentration, 50% cell kill) (SW-620) was greater than 50.1 µM, the TGI (SW-620; read-out: pTGI (converted)) was greater than 50.1 µM and the GI50 (SF-539) was 4.27 µM. For the same compound, the LC50 (concentration killing 50% of cells) (SF-539) was 28.8 µM, the TGI (SF-539; read-out: pTGI (converted)) was 11.7 µM and the GI50 (SF-268) was 14.1 µM. For the same compound, the CC50 (SF-268; read-out: Log LC50 (the source's name) (converted)) was greater than 50.1 µM, the TGI (SF-268; read-out: pTGI (converted)) was greater than 50.1 µM and the GI50 (PC-3) was 8.51 µM. For the same compound, the LC50 (PC-3) was greater than 50.1 µM, the TGI (PC-3; read-out: pTGI (converted)) was greater than 50.1 µM and the GI50 (UACC-62) was 7.24 µM. For the same compound, the LC50 (UACC-62) was greater than 50.1 µM, the TGI (UACC-62; read-out: pTGI (converted)) was 21.9 µM and the GI50 (RPMI-8226) was 10.7 µM. The LC50 (RPMI-8226) was greater than 50.1 µM, the TGI (RPMI-8226; read-out: pTGI (converted)) was 33.9 µM and the GI50 (NCI/ADR-RES) was greater than 50.1 µM. For the same compound, the LC50 (concentration killing 50% of cells) (NCI/ADR-RES) was greater than 50.1 µM and the TGI (NCI/ADR-RES; read-out: pTGI (converted)) was greater than 50.1 µM.
